Published values gathered from unrelated publications.
Lines come from different studies, so protocols differ.
Target: Proto-oncogene tyrosine-protein kinase Src (SRC, Homo sapiens, UniProt P12931)

With `CNC(=O)[C@@H]1CC[C@@H](n2c(-c3ccc4cnccc4c3)nc3ccc(C(=O)NCc4cccc(C(N)=O)c4)cc32)C1` the remaining binding was 100% (binding; competition with immobilised ligand; 1 µM).
With `Nc1c(C(=O)NCc2ccc(C(=O)NCCCC3CCCCC3)cc2)cnn1-c1ccccc1` the remaining binding was 100% (cell-free assay; competition with immobilised ligand; 0.1 µM).
`O=C(NCCCN1CCOCC1)c1ccc(Nc2ncc(Cl)c(-c3ccc(Cl)s3)n2)cc1` gave a remaining binding of 100% (binding; competition with immobilised ligand; 1 µM).
`CN(C)c1ncnc(-c2ccc3nc(Nc4cc(CN5CCN(C(=O)CC(F)(F)F)CC5)ccn4)[nH]c3c2)c1Cl` has a remaining binding of 100% (cell-free assay; competition with immobilised ligand; 1 µM).
`CN(C)c1nccc(-c2cnc3ncccn23)n1` has a remaining binding of 89% (binding; 1 µM).
`CN(C(=O)c1ccccc1)c1cc(N(C)c2ccc3c(c2)CCc2ccc(C(=O)NCCN4CCOCC4)cc2C3=O)ccc1F` gave a remaining binding of 98% (cell-free assay; competition with immobilised ligand; 1 µM).
For `CN(c1nccc(-c2cnn3ncccc23)n1)C1CC1`, the remaining binding was 100% (binding; 1 µM).
With `O=C(c1ccc(Nc2nccc(-c3cc4ccccc4s3)n2)cc1)N1CCC(N2CCCC2)CC1` the remaining binding was 63% (binding; competition with immobilised ligand; 1 µM).
The remaining binding of `Cc1cc(-n2nc(Cc3cc(F)cc(C(F)(F)F)c3)nc2C)ccc1C(N)=O` is reported as 95% (cell-free assay; competition with immobilised ligand; 1 µM).
`O=C(NCC1CCOCC1)c1n[nH]cc1NC(=O)c1c(F)cccc1F` gave a remaining binding of 86% (binding; competition with immobilised ligand; 1 µM).
With `COc1ccnn2ncc(-c3ccnc(N(C)C)n3)c12` the remaining binding was 100% (binding; 1 µM).
The remaining binding of `c1cncc(-c2cccc(Nc3nccc(NC4CCCCC4)n3)c2)c1` is reported as 2.2% (binding; competition with immobilised ligand; 10 µM).
`C[C@H]1CCN(c2nccc(-c3cnn4ncccc34)n2)C1` has a remaining binding of 100% (binding; 1 µM).
`O=C(Nc1cccnn1)N1CC(C/C=C/c2cncc(Oc3ccc(C(F)(F)F)cn3)n2)C1` has a remaining binding of 100% (cell-free assay; competition with immobilised ligand; 1 µM).
`CN(C)c1nccc(-c2cnn3ncccc23)n1` has a remaining binding of 100% (binding; 1 µM).
With `CNC(=O)Nc1ccc2c(c1)[C@@]1(CC2)OC(=O)N(CC(=O)N(Cc2ccc(F)cc2)[C@@H](C)C(F)(F)F)C1=O` the remaining binding was 90% (cell-free assay; competition with immobilised ligand; 1 µM).
The remaining binding of `CCN1CCN(Cc2ccc(C(=O)Nc3ccc(C)c(Oc4ccc5c(c4)CC(=O)N5)c3)cc2C(F)(F)F)CC1` is reported as 78% (binding; competition with immobilised ligand; 1 µM).
With `Cc1cnc(Nc2ccc(C(=O)N3CCC(N4CCCC4)CC3)cc2)nc1-c1cc2ccccc2s1` the remaining binding was 16% (binding; competition with immobilised ligand; 1 µM).
With `COc1ncc2cc3ccccc3nc2c1C#N` the remaining binding was 88% (cell-free assay; competition with immobilised ligand; 5 µM).
For `Cc1c[nH]c2nccc(Oc3c(F)cc(Nc4cc(Cl)nc(N)n4)cc3F)c12`, the remaining binding was 100% (cell-free assay; competition with immobilised ligand; 0.1 µM).
`C=CC(=O)N1CCC(C(=O)NCC(=O)N2CCN(c3nc(-c4cnc(N)nc4C(F)F)nc(N4CCOCC4)n3)CC2)CC1` gave a remaining binding of 91% (binding; competition with immobilised ligand; 1 µM).
`c1cnn2ncc(-c3ccnc(N4CCC45COC5)n3)c2c1` has a remaining binding of 100% (binding; 1 µM).
`O=c1nc(-c2ccccn2)sc2ccccc12` has a remaining binding of 92% (cell-free assay; competition with immobilised ligand; 1 µM).
For `N[C@@H]1CCN(c2nccc(-c3cnn4ncccc34)n2)C1`, the remaining binding was 100% (binding; 1 µM).
`C[C@@H](c1ccc(-n2cnc3c(N)ncnc32)cc1)N1CCc2nn(C)c(Cc3ccccc3)c2C1=O` has a remaining binding of 98% (binding; competition with immobilised ligand; 0.1 µM).
